Test [1] has as its target Serotonin 2 (5-HT2) receptor (Rattus norvegicus, UniProt P30994+P08909+P14842). Kind of test: Compound was tested for its inhibitory effect on the binding profile in 5-hydroxytryptamine 2 receptor using [3H]spiroperidol in rat brain. It counts as tissue-based. In a few lines:
(§1)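 Rat brain receptor binding with the stated radioligands. IC50 obtained by nonlinear regression from four to five concentrations. [3H]flupenthixol and [3H]N-propylnorapomorphine values come from four independent determinations each, and the [3H]haloperidol value from two experiments. Remaining ligands were determined once.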

Test [2] addresses T1, Adrenergic receptor alpha-1 (Rattus norvegicus, UniProt P15823+P23944+P43140).
T1 sequence (P15823 whole entry): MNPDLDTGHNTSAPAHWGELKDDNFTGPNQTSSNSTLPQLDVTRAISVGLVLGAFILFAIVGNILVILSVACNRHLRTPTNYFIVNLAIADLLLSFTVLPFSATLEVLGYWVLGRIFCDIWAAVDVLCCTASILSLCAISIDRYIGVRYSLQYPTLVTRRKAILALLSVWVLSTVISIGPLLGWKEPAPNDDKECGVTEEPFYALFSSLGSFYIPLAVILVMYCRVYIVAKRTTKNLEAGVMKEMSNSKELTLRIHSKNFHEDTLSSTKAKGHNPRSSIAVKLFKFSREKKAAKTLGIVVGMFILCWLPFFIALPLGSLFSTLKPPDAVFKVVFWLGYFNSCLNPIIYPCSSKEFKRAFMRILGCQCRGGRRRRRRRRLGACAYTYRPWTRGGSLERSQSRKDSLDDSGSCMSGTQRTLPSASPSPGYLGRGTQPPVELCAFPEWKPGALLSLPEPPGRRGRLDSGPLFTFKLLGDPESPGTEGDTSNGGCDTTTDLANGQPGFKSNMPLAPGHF
T1 sequence (P23944 whole entry): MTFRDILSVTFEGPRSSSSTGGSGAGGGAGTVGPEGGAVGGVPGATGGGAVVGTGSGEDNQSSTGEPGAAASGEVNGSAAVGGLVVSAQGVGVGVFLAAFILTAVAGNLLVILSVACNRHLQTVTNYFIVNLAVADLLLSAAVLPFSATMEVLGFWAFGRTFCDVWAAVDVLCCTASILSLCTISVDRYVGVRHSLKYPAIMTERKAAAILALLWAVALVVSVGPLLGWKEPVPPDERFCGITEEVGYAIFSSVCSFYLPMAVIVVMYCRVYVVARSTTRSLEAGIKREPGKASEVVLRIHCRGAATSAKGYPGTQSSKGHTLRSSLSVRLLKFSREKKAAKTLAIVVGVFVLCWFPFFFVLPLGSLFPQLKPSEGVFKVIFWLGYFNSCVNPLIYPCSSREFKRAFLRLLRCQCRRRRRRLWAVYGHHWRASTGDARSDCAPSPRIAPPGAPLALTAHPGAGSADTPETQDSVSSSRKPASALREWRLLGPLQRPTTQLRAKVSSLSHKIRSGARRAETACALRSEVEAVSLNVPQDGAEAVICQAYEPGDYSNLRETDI
T1 sequence (P43140 whole entry): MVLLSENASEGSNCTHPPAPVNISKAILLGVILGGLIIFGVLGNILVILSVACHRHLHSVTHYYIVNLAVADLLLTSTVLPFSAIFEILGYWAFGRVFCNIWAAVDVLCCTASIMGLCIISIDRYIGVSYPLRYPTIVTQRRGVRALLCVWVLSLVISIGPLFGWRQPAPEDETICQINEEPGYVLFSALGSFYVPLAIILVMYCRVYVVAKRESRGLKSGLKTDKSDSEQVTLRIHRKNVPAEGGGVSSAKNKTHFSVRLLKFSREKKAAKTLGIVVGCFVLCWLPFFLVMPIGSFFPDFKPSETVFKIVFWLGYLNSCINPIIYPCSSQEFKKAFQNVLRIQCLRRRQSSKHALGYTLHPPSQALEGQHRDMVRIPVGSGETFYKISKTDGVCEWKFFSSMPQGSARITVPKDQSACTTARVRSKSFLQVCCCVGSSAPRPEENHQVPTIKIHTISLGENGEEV
Briefly: Compound was tested for its inhibitory effect on the binding profile in Alpha-1 adrenergic receptor using [3H]prazosin in rat brain. The test is classed as tissue-based. In a few lines:
as §1

The target of another test is D(2) dopamine receptor (Rattus norvegicus, UniProt P61169). Kind of test: Compound was tested for its inhibitory effect on the binding profile in Dopamine receptor D2 using [3H]haloperidol in rat brain. The test is classed as tissue-based. The procedure, abridged:
as §1

Test [3] deals with Rattus norvegicus. Kind of test: Effect on DOPA accumulation level at an intraperitoneal dose of 30 mg/kg in rat. The test is classed as functional.
In test [4] the test system is Rattus norvegicus. Briefly: Compound tested for % reversal of DOPA accumulation at an intraperitoneal dose of 30 mg/kg. It counts as functional. The procedure, abridged: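 Rats dosed 1 h before sacrifice, with GBL (750 mg/kg ip) at 30 min and NSD 1015 (100 mg/kg ip) at 25 min before sacrifice. Striatal DOPA measured by HPLC with electrochemical detection. Value is percent reversal of the GBL-induced DOPA rise.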

Test [5] relates to Rattus norvegicus. Kind of test: Percentage of rats showing signs of stereotyped behavior at 30 mg/kg peroral dose and animals observed for 60 min postdose. The following applies: route oral.
Another test addresses D(1A) dopamine receptor (Rattus norvegicus, UniProt P18901). Briefly: Compound was tested for its inhibitory effect on the binding profile in Dopamine receptor D1 using [3H]flupenthixol in rat brain. It counts as tissue-based. The procedure, abridged:
as §1

The nature of test [6]: Compound tested for its liability for extrapyramidal side effects (EPS) in terms of no. of animals showing signs of EPS/no. of animals tested upon po administration at a dose of 80 mg/Kg; 0/3. The test is classed as functional.
Test [7] relates to Rattus norvegicus. Kind of test: Compound tested for its effective dose to inhibit rat locomotor activity after sc administration of the compound. It counts as functional. The procedure, abridged: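 Rats dosed sc, with locomotor activity recorded for 30 min immediately after dosing. ED50 generated from four to five doses using 5–12 animals per dose, reported with ±95% confidence limits.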

In the next test the test system is Mus musculus. Kind of test: Inhibition of mouse intraperitoneally. It counts as functional. To be noted: ip. The procedure, abridged: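 Inhibition of exploratory locomotor activity, scored together with motor coordination (ataxia). ED50 generated from four to five doses, with 5–12 animals per dose.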
Test [8] has as its system Rattus norvegicus. Kind of test: Percentage of rats showing signs of stereotyped behavior at 17 mg/kg peroral dose and followed 1 hr later by 10 mg/kg sc of SKF-38393 and animals observed for 60 min postdose before being. It counts as functional. In a few lines:
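Part 2: oral dose given to naive rats, six per dose, followed 1 h later by SKF 38393 (10 mg/kg sc). Stereotypy (repetitive rearing, head-swaying, sniffing, licking, gnawing lasting ≥5 s) rated over 60 min. Reported as percent of rats affected.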

Test [9] concerns the target Dopamine receptor. Kind of test: Compound was tested for inhibitory binding activity against Dopamine receptor in rat striatal membranes using [3H]HAL as the radioligand. It counts as cell membranes, Striatum, Membrane. In a few lines:
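[3H]Haloperidol displacement from rat striatal DA receptors, run in duplicate. IC50 obtained by nonlinear regression from four to five concentrations.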

For test [10], the system named is Rattus norvegicus. Kind of test: Compound tested for % inhibition of DA neuronal firing at an intraperitoneal dose of 2.5 mg/kg. The test is classed as functional. The following applies: ip.
Test [11] concerns the target Dopamine receptor. Briefly: Compound was tested for its inhibitory effect on the binding profile in Dopamine receptor using [3H]N-propylnorapomorphine in rat brain. The test is classed as tissue-based. The procedure, abridged: as §1

Chain of D(2) dopamine receptor (P61169 whole entry): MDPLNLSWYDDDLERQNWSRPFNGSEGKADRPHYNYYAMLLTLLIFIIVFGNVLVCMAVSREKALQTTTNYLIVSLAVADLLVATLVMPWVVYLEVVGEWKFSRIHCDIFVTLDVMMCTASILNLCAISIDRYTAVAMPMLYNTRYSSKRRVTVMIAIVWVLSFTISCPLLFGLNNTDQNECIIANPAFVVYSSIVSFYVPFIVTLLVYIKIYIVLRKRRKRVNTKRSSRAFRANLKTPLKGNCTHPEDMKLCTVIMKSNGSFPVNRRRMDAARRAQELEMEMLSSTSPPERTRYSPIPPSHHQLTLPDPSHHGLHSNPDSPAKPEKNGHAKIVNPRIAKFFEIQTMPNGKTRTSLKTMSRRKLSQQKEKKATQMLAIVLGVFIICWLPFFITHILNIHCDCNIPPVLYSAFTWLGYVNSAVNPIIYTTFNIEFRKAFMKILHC
Chain of D(1A) dopamine receptor (P18901 whole entry): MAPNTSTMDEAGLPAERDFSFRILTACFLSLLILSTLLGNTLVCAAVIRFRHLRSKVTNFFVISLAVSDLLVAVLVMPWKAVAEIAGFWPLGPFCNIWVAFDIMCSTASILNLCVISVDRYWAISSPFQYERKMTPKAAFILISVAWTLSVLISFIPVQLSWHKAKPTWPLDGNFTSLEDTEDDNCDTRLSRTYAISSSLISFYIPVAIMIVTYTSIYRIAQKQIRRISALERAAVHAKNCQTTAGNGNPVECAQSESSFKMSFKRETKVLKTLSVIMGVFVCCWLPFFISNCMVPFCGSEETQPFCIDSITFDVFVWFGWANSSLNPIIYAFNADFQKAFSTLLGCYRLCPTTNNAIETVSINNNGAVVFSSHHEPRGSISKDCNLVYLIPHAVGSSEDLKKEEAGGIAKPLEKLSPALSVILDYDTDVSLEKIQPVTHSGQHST

The term IC50 denotes the concentration that inhibits the measured activity by half. What is called ED50 is the dose that gives a 50% effect, or the effect in half of the subjects. A lower ED50 goes with an effect at a small dose. One may read the inhibition in vivo as the drop in the measured response relative to a control, in per cent. A high value points to strong suppression. Regarding `O=c1ccoc2cc(OCCCN3CCN(c4ccccn4)CC3)ccc12`, the IC50 in test [1] was 1000 nM; in test [2] it was 170 nM; on D(2) dopamine receptor, 1080 nM; on D(1A) dopamine receptor it was 21.7 µM; at Dopamine receptor [9], 1000 nM; at Dopamine receptor [11], 59 nM. Also, the DOPA level in the test on Rattus norvegicus [3] turned out to be 0.28 µg/g. The Reversal in the test on Rattus norvegicus [4] is reported as 100%. Moreover, the Animals with Rattus norvegicus [5] and in the test with Rattus norvegicus [8] was 0% throughout. The EPS in test [6] was determined as 0. For the same molecule, the ED50 with Rattus norvegicus [7] was 0.58 mg/kg; with Mus musculus it was 1.3 mg/kg. Further, 2.5 mg/kg produced 93% inhibition in vivo in the test on Rattus norvegicus [10].

(Values after ChEMBL document CHEMBL1125728, “Dopamine autoreceptor agonists as potential antipsychotics. 2. (Aminoalkoxy)-4H-1-benzopyran-4-ones” (J Med Chem, 1991).)
